The term inhibition denotes the drop in the measured response relative to a control, in per cent.

Screen size: about 200,000 compounds; about 2,000 (1%) were called active. The sample holds actives, similar compounds and a random draw of the others, so the mix is not that of the screen.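 The calls were made as follows: active = inhibition above the campaign mean inhibition of all tested compounds plus 3 SD (cut at about 20% in these data); inactive = the rest.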

Neuropeptide Y receptor type 1 (Homo sapiens), sequence (P25929 whole entry, looked up): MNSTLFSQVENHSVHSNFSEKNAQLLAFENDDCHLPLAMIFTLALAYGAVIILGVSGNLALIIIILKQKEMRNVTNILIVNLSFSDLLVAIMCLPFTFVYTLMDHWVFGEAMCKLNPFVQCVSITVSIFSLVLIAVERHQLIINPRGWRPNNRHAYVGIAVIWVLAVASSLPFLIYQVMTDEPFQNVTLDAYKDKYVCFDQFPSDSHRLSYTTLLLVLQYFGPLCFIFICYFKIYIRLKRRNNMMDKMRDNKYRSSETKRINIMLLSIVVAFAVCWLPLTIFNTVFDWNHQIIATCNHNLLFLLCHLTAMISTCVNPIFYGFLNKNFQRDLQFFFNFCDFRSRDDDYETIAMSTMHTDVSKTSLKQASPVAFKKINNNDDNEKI

The assay has as its target Neuropeptide Y receptor type 1 (Homo sapiens) (UniProt P25929). In words: NPY-Y1 receptor antagonists, primary screen, cell-based (AID 1040).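 Also: 0% = DMSO wells given NPY plus isoproterenol and 100% = isoproterenol alone without NPY.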 The following applies: HEK293-CNG Y1 cells, membrane potential fluorescence; at 3.6 µM; stronger effect = higher value; NPY at EC95, then isoproterenol. The method, boiled down: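 Material: HEK293 Y1/CNG channel cell line; also added: NPY (25 nM), isoproterenol (1 µM), Ro 20-1724 (25 µM); doses: one concentration, 3.6 µM, in 0.4% DMSO; schedule: compound incubation 1 h at room temperature, readout 45 min post-stimulation; technique: membrane potential fluorescence; measure: fluorescence ratio normalized to % inhibition between controls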
Turning to `COc1ccccc1NC(=O)COC(=O)Cc1ccc(S(=O)(=O)N2CCCCC2)s1`, the inhibition is -4.82% (inactive).

In the case of `CC(=O)c1ccc(N2CCN(S(=O)(=O)c3c(C)[nH]c(=O)[nH]c3=O)CC2)cc1`, the inhibition was -3.11% (inactive). As to `O=C(NCCc1ccc2c(c1)OCCO2)c1cc2ccccc2o1`, the inhibition is 21.4% (active). As for `CCOC(=O)/C(=N\Nc1ccccc1Cl)N(C)C1CCS(=O)(=O)C1` (stereo unspecified), the inhibition was -1.74% (inactive). Consider `CCCOC(=O)c1[nH]c2c(c1C)C(=O)CC(c1cccs1)C2` (stereo unspecified), for which the inhibition is 33.9% (active). For `C(=C\c1ccccc1)/CSc1nnc(-c2cccnc2)n1Cc1ccco1` the value was 9.54% (inactive); for `CCOC(=O)c1cnn(Cc2ccccc2Cl)c1N`, -2.37% (inactive); for `O=C(Nc1ccc(NC(=O)c2ccco2)c(Cl)c1)c1cccc([N+](=O)[O-])c1`, 0.59% (inactive).

Consider `O=C(O)CCC(=O)Nc1nc2ccc([N+](=O)[O-])cc2s1`, for which the inhibition is -1.24% (inactive).

Consider `OC(COc1ccc(CN2CCSCC2)cc1)CN1CCCCC1` (stereo unspecified), for which the inhibition was 6.88% (inactive). For `c1ccc(-c2cc(N3CCCCC3)c3ccccc3n2)cc1` the value was 15.9% (inactive); for `Cc1ccccc1NC(=O)NC1(C(=O)N2CCCC2)CCCCC1`, 0.5% (inactive). `COc1ccc2nc(SCc3ccccc3)nc(C)c2c1`: the inhibition is 4.78% (inactive). In the case of `c1ccc(Nc2nc(N3CCOCC3)c3ccccc3n2)cc1`, the inhibition was 3.28% (inactive). Regarding `O=C(O)CCc1nc2cc(Cl)ccc2n(Cc2ccccc2)c1=O`, the inhibition was 5.7% (inactive). For the molecule `CCN(CC)S(=O)(=O)c1ccc(Cl)c(NC(=O)c2ccncc2)c1`, the inhibition was 1.54% (inactive). Turning to `CC(Oc1ccccc1F)C(=O)NN` (stereo unspecified), the inhibition is 2.86% (inactive).

Regarding `COc1ccc(CCNC2=C(Cl)C(=O)N(Cc3ccccc3)C2=O)cc1OC`, the inhibition is -3.95% (inactive). With `Cc1ccc(CSc2nc3[nH]ncc3c(=O)[nH]2)cc1`, the inhibition was 7.17% (inactive). As to `CCCn1nc(C(=O)N2CCCc3ccccc32)c2ccccc2c1=O`, the inhibition was 3.23% (inactive). Consider `CC(=O)OC(C)C[N+](C)(C)C` (stereo unspecified), for which the inhibition is 25.2% (active).

Consider `COc1ccc(Cc2nnc(N/N=C/c3ccccc3O)[nH]c2=O)cc1OC`, for which the inhibition was 7.54% (inactive). `Clc1ccccc1-c1cc(COc2ccc3ccccc3c2)no1`: the inhibition is 25.6% (active). Regarding `CCCCOC(=O)Nc1sc2nc(C)cc(C)c2c1-n1cccc1`, the inhibition is 2.5% (inactive). Turning to `Cc1nnc(SCC(=O)N2c3ccccc3C(C)(c3ccc(Cl)cc3)CC2(C)C)s1` (stereo unspecified), the inhibition was 16.7% (inactive). As for `CC1(C)C2CC=C(/C=N/NC(=O)C3CC3)C1C2` (stereo unspecified), the inhibition was 4.14% (inactive).

In the case of `CCN1CCN(C(C(=O)NC2CCCC2)c2cc3c(cc2[N+](=O)[O-])OCO3)CC1` (stereo unspecified), the inhibition was -0.35% (inactive). For the molecule `COCCNC(=O)C(c1ccc(C)o1)N(Cc1ccccc1)C(=O)Cn1nnc2ccccc21` (stereo unspecified), the inhibition was 7.77% (inactive). In the case of `Cc1ccc2nc(-c3ccccn3)cc(C(=O)Nc3ccc4c(c3)OCO4)c2c1`, the inhibition is 31.6% (active). In the case of `COc1cc(OC)c(C(=O)Nc2ccccc2-c2ccccc2)cc1OC`, the inhibition was 2.51% (inactive).

Regarding `O=C(Nc1cccc(F)c1)c1ccc(S(=O)(=O)N2CCCC2)cc1`, the inhibition was -0.82% (inactive). As to `CCCS(=O)(=O)N1CCC(CCOc2ccccc2)(C(=O)OCC)CC1`, the inhibition is 6.41% (inactive).

For the molecule `CC(=O)Nc1ccc(NC(=O)C(C)OC(=O)c2ccccc2C(=O)c2ccc(Cl)c([N+](=O)[O-])c2)cc1` (stereo unspecified), the inhibition was 0.15% (inactive).

On to `O=C(NCCCN1CCOCC1)c1cnn2c(-c3ccccc3)cc(-c3ccccc3)nc12`, for which the inhibition was 30.1% (active). As for `CCOC(=O)c1cccnc1NC(=O)c1ccncc1`, the figure is -1.05% (inactive); as for `CCNC(=O)COC(=O)/C=C/c1c(C)nn(Cc2cccc(OC)c2)c1Cl`, 9.4% (inactive). `C/C(=N\Nc1ncc(Cl)cc1Cl)c1cccs1`: the inhibition is 4.59% (inactive). With `CN(C)CCNC(=O)/C(=C/c1cccc([N+](=O)[O-])c1)NC(=O)c1ccccc1`, the inhibition is 2.65% (inactive). For the molecule `NC(N)=N/N=C/c1ccc(OCc2ccc(Cl)cc2Cl)cc1`, the inhibition was 22.1% (active). Consider `COc1ccc(-c2nnc(SCC(=O)c3ccc4c(c3)OCCO4)o2)cc1`, for which the inhibition was -4.74% (inactive). As for `CC(Oc1ccc2ccccc2c1)C(=O)NNC(=S)NC(=O)c1ccco1` (stereo unspecified), the inhibition was 21.9% (active).

Consider `Cc1cccc(OCCC(=O)Nc2cc(S(=O)(=O)N3CCCCC3)ccc2N2CCOCC2)c1`, for which the inhibition is 2.92% (inactive). Take `O=C(CSc1cccc[n+]1[O-])c1ccc(Cl)cc1`: the inhibition is 0.77% (inactive).

With `OC(COCC1COc2ccccc2O1)CN1CCN(c2ccc(F)cc2)CC1` (stereo unspecified), the inhibition is -9.16% (inactive). For `c1ccc(-c2ccccc2OCCN2CCCCC2)cc1`, the inhibition was 22.3% (active).

For `Cc1cc(O)ccc1-c1cnc2ccccc2n1`, the inhibition is -0.67% (inactive). Turning to `C=CCSc1nc2c(c(=O)[nH]1)C(C(C)C)C(C#N)=C(N)O2` (stereo unspecified), the inhibition was 77.2% (active). As for `O=C(/C=C/c1ccccc1)Nc1nnc(SCC(=O)c2ccc3ccccc3c2)s1`, the figure is -1.51% (inactive). As for `Cc1ccc(SCC(=O)c2sc(-c3ccccc3)nc2C)cc1`, the inhibition was 8.05% (inactive). As for `Cc1ccc(Cn2c(NC(=O)c3ccco3)nc3ccccc32)cc1`, the figure is 24.1% (active).

Consider `CCC(=O)Nc1sc(C(=O)Nc2ccccc2)c(C)c1C(=O)OC`, for which the inhibition was 7.74% (inactive). As for `COc1ccc(NC(=O)CCNS(=O)(=O)c2ccc3c(c2)c(=O)n(C)c(=O)n3C)cc1OC`, the inhibition was 5.39% (inactive).

As to `O=C(NNC1=C(C(=O)C(F)(F)F)CCC1)c1ccncc1`, the inhibition is 0.61% (inactive).

Consider `COc1cc(NC(=S)N2CCCC(C)C2)cc(OC)c1OC` (stereo unspecified), for which the inhibition was -1.31% (inactive).

Take `Cc1c(Cl)c([N+](=O)[O-])nn1CCCC(=O)NC(C)c1ccccc1` (stereo unspecified): the inhibition was 1.69% (inactive). For `O=c1c2ccccc2c(-c2ccccc2)nn1-c1ccccn1`, the inhibition was 4.37% (inactive). In the case of `CC(=O)Nc1ccc(/C(C)=N/NC(=O)CN(c2ccccc2Br)S(C)(=O)=O)cc1`, the inhibition was -2.53% (inactive). `COC(=O)CSc1nc(C2CC2)nc2ccccc12`: the inhibition was 3.03% (inactive). As for `CC(=O)N1CC(C)c2scc(C)[n+]2-c2ccccc21` (stereo unspecified), the figure is 23.1% (active). With `Fc1ccccc1Cn1cnc(NC(=S)NCCc2ccccc2)n1`, the inhibition is 0.55% (inactive). For `Cc1ccc(NC(=O)C(=O)NCC2CCN(C(=O)c3cccc([N+](=O)[O-])c3)CC2)cc1` the value was -1.84% (inactive); for `Oc1ccc(-c2[nH]ncc2-c2nc3ccccc3s2)c(O)c1`, 62.6% (active). For `O=C(CSc1nnnn1-c1ccc2c(c1)CCC2)Nc1ccc2c(c1)OCCO2` the value was 6.81% (inactive); for `CS(=O)(=O)N1CCCC(C(=O)N2CCOCC2)C1` (stereo unspecified), 94.5% (active); for `CCOC(=O)C1CCCN(C(=O)COc2ccc(N(C)S(=O)(=O)c3ccc(C)cc3)cc2)C1` (stereo unspecified), 2% (inactive).

For the molecule `Cc1ccc(N2C(=O)C3CC3C2=O)cc1` (stereo unspecified), the inhibition was -4.56% (inactive).
